Experimental data from ChEMBL document CHEMBL1795254, “Synthesis, structure-affinity relationships, and molecular modeling studies of novel pyrazolo[3,4-c]quinoline derivatives as adenosine receptor antagonists” (Bioorg Med Chem, 2011).
pKi: −log10 of the molar value.

Experiments:
[1] = molecular target: T1, Adenosine receptor A1 (Homo sapiens) (UniProt P30542); experiment: Displacement of [3H]DPCPX from human recombinant adenosine A1 receptor expressed in CHO cell membranes at 1 uM by scintillation counting
T1 sequence (whole entry): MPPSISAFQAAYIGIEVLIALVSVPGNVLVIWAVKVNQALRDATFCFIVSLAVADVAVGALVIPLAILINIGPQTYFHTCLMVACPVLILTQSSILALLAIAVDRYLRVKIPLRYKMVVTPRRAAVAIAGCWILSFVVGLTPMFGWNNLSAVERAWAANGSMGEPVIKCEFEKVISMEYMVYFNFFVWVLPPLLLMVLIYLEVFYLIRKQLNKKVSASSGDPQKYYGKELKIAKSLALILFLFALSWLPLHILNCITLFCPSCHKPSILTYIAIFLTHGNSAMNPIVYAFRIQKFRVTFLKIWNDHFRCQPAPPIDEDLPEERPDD
Summary of the method: (§1)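 hA1 CHO membranes incubated with 1 nM [³H]DPCPX for 120 min at 25 °C in 50 mM Tris-HCl, pH 7.4. Ki from six to eight antagonist concentrations: IC50 converted by Cheng–Prusoff, curves fitted by weighted nonlinear least squares, four separate assays in duplicate (mean ± SEM). Single-concentration runs give percentage inhibition of specific binding.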

Adenosine receptor A2a [2] = molecular target: T2, Adenosine receptor A2a (Homo sapiens, UniProt P29274); experiment: Displacement of [3H]ZM241385 from human recombinant adenosine A2A receptor expressed in CHO cell membranes at 1 uM by scintillation counting
T2 sequence (P29274 whole entry): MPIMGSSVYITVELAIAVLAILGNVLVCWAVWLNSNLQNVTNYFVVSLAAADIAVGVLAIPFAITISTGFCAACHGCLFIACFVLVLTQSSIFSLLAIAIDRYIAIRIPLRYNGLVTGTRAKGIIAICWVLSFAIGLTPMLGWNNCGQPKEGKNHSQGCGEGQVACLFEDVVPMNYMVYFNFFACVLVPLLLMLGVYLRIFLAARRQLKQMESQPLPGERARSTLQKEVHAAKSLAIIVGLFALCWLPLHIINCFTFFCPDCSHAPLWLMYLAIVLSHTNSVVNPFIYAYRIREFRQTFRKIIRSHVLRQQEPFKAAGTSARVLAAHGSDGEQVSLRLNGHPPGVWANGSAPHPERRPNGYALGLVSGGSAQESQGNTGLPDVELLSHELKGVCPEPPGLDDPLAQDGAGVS
Summary of the method: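 Uses 1 nM [³H]ZM241385 with hA2A CHO membranes in 50 mM Tris-HCl, 10 mM MgCl2, pH 7.4, for 60 min at 4 °C. Ki from six to eight antagonist concentrations via Cheng–Prusoff with weighted nonlinear least-squares fitting; four assays in duplicate (mean ± SEM). Single-concentration runs give percentage inhibition.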

[3] = molecular target: T3, Adenosine receptor A3 (Homo sapiens) (UniProt P0DMS8); experiment: Displacement of [125I]I-AB-MECA from human recombinant adenosine A3 receptor expressed in CHO cells at 1 uM by scintillation counting; type: cell-based
T3 sequence (whole entry): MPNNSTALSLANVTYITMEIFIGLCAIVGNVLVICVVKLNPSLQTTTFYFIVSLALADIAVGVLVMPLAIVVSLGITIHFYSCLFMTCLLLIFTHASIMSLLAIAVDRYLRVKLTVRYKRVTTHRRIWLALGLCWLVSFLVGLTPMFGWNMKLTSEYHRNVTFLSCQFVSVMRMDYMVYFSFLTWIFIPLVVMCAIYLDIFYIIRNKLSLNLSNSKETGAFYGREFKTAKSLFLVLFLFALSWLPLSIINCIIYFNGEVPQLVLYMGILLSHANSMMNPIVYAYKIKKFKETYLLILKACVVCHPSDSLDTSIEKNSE
Summary of the method: (§2)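 For hA3, CHO membranes are incubated with [¹²⁵I]AB-MECA in 50 mM Tris-HCl, 10 mM MgCl2, 1 mM EDTA, pH 7.4, for 120 min at 4 °C. Ki from six to eight ligand concentrations via Cheng–Prusoff with weighted nonlinear least-squares fitting; four assays in duplicate (mean ± SEM). Single-concentration runs give percentage inhibition.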

[4] = molecular target: T4, Adenosine receptor A2b (Homo sapiens) (UniProt P29275); experiment: Antagonist activity at human recombinant adenosine A2B receptor expressed in CHO cells assessed as inhibition of NECA-induced cAMP levels at 1 uM; type: functional, cell-based
T4 sequence (whole entry): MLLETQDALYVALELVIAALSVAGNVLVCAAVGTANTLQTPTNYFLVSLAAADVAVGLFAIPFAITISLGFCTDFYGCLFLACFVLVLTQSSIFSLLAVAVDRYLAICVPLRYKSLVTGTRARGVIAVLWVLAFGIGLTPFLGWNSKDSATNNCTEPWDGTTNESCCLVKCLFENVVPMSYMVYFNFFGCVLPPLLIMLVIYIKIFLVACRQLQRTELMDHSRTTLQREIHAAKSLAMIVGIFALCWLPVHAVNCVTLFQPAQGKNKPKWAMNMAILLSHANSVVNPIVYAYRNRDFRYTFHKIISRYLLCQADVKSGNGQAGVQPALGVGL
Summary of the method: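 hA2B-transfected CHO cells (1×10⁶/assay), preincubated 10 min at 37 °C in pH 7.4 saline-Hepes-glucose buffer with 2 IU/ml adenosine deaminase and Ro 20-1724 as phosphodiesterase inhibitor. Compound tested against 200 nM NECA-stimulated cAMP. Reaction stopped with cold 6% TCA and ether-extracted. cAMP measured by competition binding with [³H]cAMP and bovine adrenal binding protein (150 min, 4 °C), charcoal separation, scintillation counting; expressed as percentage inhibition.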

Adenosine receptor A3 = molecular target: T5, Adenosine receptor A3 (Homo sapiens, UniProt P0DMS8); experiment: Displacement of [125I]I-AB-MECA from human recombinant adenosine A3 receptor expressed in CHO cells by scintillation counting; type: cell-based; summary of the method: as §2
T5 sequence (P0DMS8 whole entry): T3 sequence (whole entry)

Adenosine receptor A1 = molecular target: T6, Adenosine receptor A1 (Homo sapiens, UniProt P30542); experiment: Displacement of [3H]DPCPX from human recombinant adenosine A1 receptor expressed in CHO cell membranes by scintillation counting; summary of the method: as §1
T6 sequence (P30542 whole entry): T1 sequence (whole entry)

Adenosine receptor A2a [5] = molecular target: T2, Adenosine receptor A2a; experiment: Displacement of [3H]ZM241385 from human recombinant adenosine A2A receptor expressed in CHO cell membranes by scintillation counting
Adenosine receptor A2a [6] = molecular target: T2, Adenosine receptor A2a; settings: CHO, 10 uM

Row | Compound | inhibition [1] [%] | inhibition (Adenosine receptor A2a [2]) [%] | inhibition [3] [%] | inhibition [4] [%] | pKi (Adenosine receptor A3) | pKi (Adenosine receptor A1) | pKi (Adenosine receptor A2a [5]) | inhibition (Adenosine receptor A2a [6]) [%]
1 | Cn1cc2c(n1)c(=O)[nH]c1ccccc12 | 2 | 1 | 12 | 2 | – | – | – | –
2 | Nc1nc2c(OCCc3ccccc3)cccc2c2cn(-c3ccccc3)nc12 | 40 | 11 | 28 | 5 | – | – | – | –
3 | O=c1[nH]c2c(OCc3ccccc3)cccc2c2cn(-c3ccccc3)nc12 | 20 | 1 | 33 | 2 | – | – | – | –
4 | Cn1cc2c(n1)c(=O)[nH]c1c(OCc3ccccc3)cccc12 | 2 | 1 | – | 3 | 6.22 | – | – | –
5 | O=c1[nH]c2c(OC(c3ccccc3)c3ccccc3)cccc2c2cn(-c3ccccc3)nc12 | 6 | 1 | 6 | 7 | – | – | – | –
6 | Cn1cc2c(n1)c(N)nc1c(OCc3ccccc3)cccc12 | – | – | – | 4 | 6.30 | 6.01 | 6.12 | –
7 | Nc1nc2c(Br)cccc2c2cn(-c3ccccc3)nc12 | – | 35 | 29 | 2 | – | 6.52 | – | –
8 | O=c1[nH]c2c(O)cccc2c2cn(-c3ccccc3)nc12 | 1 | 5 | 16 | 4 | – | – | – | –
9 | Cn1cc2c(n1)c(N)nc1ccccc12 | 20 | 26 | 18 | 5 | – | – | – | –
10 | O=C(Nc1cccc2c1[nH]c(=O)c1nn(-c3ccccc3)cc12)OCc1ccccc1 | 3 | 1 | 14 | 5 | – | – | – | –
11 | Nc1nc2c(NCc3ccccc3)cccc2c2cn(-c3ccccc3)nc12 | – | 1 | 1 | 3 | – | 6.34 | – | –
12 | O=c1[nH]c2ccccc2c2cn(-c3ccccc3)nc12 | – | – | – | – | – | – | – | 43
13 | Nc1nc2c(O)cccc2c2cn(-c3ccccc3)nc12 | – | 19 | 20 | 4 | – | 7.00 | – | –
14 | O=c1[nH]c2c(Br)cccc2c2cn(-c3ccccc3)nc12 | 8 | 17 | 16 | 5 | – | – | – | –
15 | Nc1nc2c(OCc3ccccc3)cccc2c2cn(-c3ccccc3)nc12 | – | 16 | 20 | 5 | – | 6.85 | – | –
16 | Nc1cccc2c1[nH]c(=O)c1nn(-c3ccccc3)cc12 | 8 | 1 | 18 | 5 | – | – | – | –
